Experimental data published in ChEMBL document CHEMBL1154832, “Synthesis and antitumor activity of new dihydropyridine thioglycosides and their corresponding dehydrogenated forms” (Eur J Med Chem, 2010).

How the values were obtained:
[1] = tested on: Mus musculus; assay: Acute toxicity in ip dosed Swiss albino mouse inoculated with human HeLa cells assessed as mortality measured up to two weeks; assay type: organism-based; conditions: in vivo
In short: (§1)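 Adult Swiss albino mice fasted 12 h, randomised into groups of 10. Single i.p. administration at graded doses, 1 ml/kg body weight; controls received vehicle alone. Food and water given immediately after dosing. Mortality followed for up to two weeks. LD50 taken as the dose giving 50% mortality.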

[2] = tested on: Mus musculus; assay: Acute toxicity in ip dosed Swiss albino mouse xenografted with human HepG2 cells assessed as mortality measured up to two weeks; assay type: organism-based; conditions: in vivo; in short: as §1
[3] = tested on: HeLa; assay: Antitumor activity against human HeLa cells xenografted in Swiss albino mouse assessed as increase in life span at 10 ug/kg, ip for 10 consecutive days relative to control; assay type: functional
In short: (§2)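 Male Swiss albino mice (20 ± 2 g), acclimatised one week at 25–27 °C, 12 h light/dark. Ascites tumour established by i.p. inoculation of 1 × 10⁶ viable cells. Dosing began 24 h after inoculation, i.p. daily for 10 consecutive days. DMSO vehicle control group; cisplatine 2 mg/kg i.p. for 10 days as reference. Survival time recorded and % increase in life span derived; mean ± SE, n = 10 mice.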

[4] = tested on: HepG2; assay: Antitumor activity against human HepG2 cells xenografted in Swiss albino mouse assessed as increase in life span at 10 ug/kg, ip for 10 consecutive days relative to control; assay type: functional; in short: as §2

Row | Compound | LD50 [1] [mg/kg] | LD50 [2] [mg/kg] | Activity [3] [%] | Activity [4] [%]
1 | CC(=O)O[C@H]1O[C@@H](SC2=C(C#N)C(c3ccc([N+](=O)[O-])cc3)C(C#N)=C(N)N2)[C@H](OC(C)=O)[C@@H](OC(C)=O)[C@@H]1OC(=O)O (stereo not given in full) | 0.07 | 0.085 | 27 | 34
2 | COc1ccc(C2C(C#N)=C(N)NC(S[C@@H]3O[C@H](OC(C)=O)[C@@H](OC(=O)O)[C@H](OC(C)=O)[C@H]3OC(C)=O)=C2C#N)cc1 (stereo not given in full) | 0.16 | 0.15 | 25 | 39
3 | CC(=O)O[C@H]1O[C@@H](SC2=C(C#N)C(c3ccc4ccccc4c3)C(C#N)=C(N)N2)[C@H](OC(C)=O)[C@@H](OC(C)=O)[C@H]1OC(=O)O (stereo not given in full) | 0.07 | 0.065 | 31 | 38
4 | COc1ccc(C2C(C#N)=C(N)NC(S[C@@H]3O[C@H](OC(C)=O)[C@H](OC(=O)O)[C@H](OC(C)=O)[C@H]3OC(C)=O)=C2C#N)cc1 (stereo not given in full) | 0.065 | 0.06 | 30 | 30
5 | CC(=O)O[C@H]1O[C@@H](Sc2nc(N)c(C#N)c(-c3ccc4ccccc4c3)c2C#N)[C@H](OC(C)=O)[C@@H](OC(C)=O)[C@@H]1OC(C)=O | 0.06 | 0.06 | 40 | 49
6 | CC(=O)O[C@H]1O[C@@H](Sc2nc(N)c(C#N)c(-c3ccc4ccccc4c3)c2C#N)[C@H](OC(C)=O)[C@@H](OC(C)=O)[C@H]1OC(C)=O | 0.135 | 0.125 | 39 | 50
7 | COc1ccc(-c2c(C#N)c(N)nc(S[C@@H]3O[C@H](OC(C)=O)[C@H](OC(C)=O)[C@H](OC(C)=O)[C@H]3OC(C)=O)c2C#N)cc1 | 0.07 | 0.065 | 47 | 48
8 | COc1ccc(C2C(C#N)=C(N)NC(S[C@@H]3O[C@H](O)[C@H](O)[C@H](O)[C@H]3O)=C2C#N)cc1 (stereo not given in full) | 0.08 | 0.06 | 44 | 63
9 | N#CC1=C(N)NC(S[C@@H]2O[C@H](O)[C@@H](O)[C@H](O)[C@H]2O)=C(C#N)C1c1ccc2ccccc2c1 (stereo not given in full) | 0.115 | 0.11 | 39 | 50
10 | COc1ccc(C2C(C#N)=C(N)NC(S[C@@H]3O[C@H](O)[C@@H](O)[C@H](O)[C@H]3O)=C2C#N)cc1 (stereo not given in full) | 0.095 | 0.11 | 55 | 69
11 | N#CC1=C(N)NC(S[C@@H]2O[C@H](O)[C@H](O)[C@H](O)[C@H]2O)=C(C#N)C1c1ccc2ccccc2c1 (stereo not given in full) | 0.12 | 0.13 | 45 | 60
12 | N#Cc1c(N)nc(S[C@@H]2O[C@H](O)[C@@H](O)[C@H](O)[C@H]2O)c(C#N)c1-c1ccc2ccccc2c1 | 0.11 | 0.13 | 51 | 58
13 | CC(=O)O[C@H]1O[C@@H](SC2=C(C#N)C(c3ccccc3)C(C#N)=C(N)N2)[C@H](OC(C)=O)[C@@H](OC(C)=O)[C@@H]1OC(=O)O (stereo not given in full) | 0.075 | 0.08 | 30 | 29
14 | CC(=O)O[C@H]1O[C@@H](SC2=C(C#N)C(c3ccc(Br)cc3)C(C#N)=C(N)N2)[C@H](OC(C)=O)[C@@H](OC(C)=O)[C@@H]1OC(=O)O (stereo not given in full) | 0.09 | 0.09 | 29 | 31
15 | CC(=O)O[C@H]1O[C@@H](SC2=C(C#N)C(c3ccccc3)C(C#N)=C(N)N2)[C@H](OC(C)=O)[C@@H](OC(C)=O)[C@H]1OC(=O)O (stereo not given in full) | 0.06 | 0.07 | 30 | 34
16 | CC(=O)O[C@H]1O[C@@H](Sc2nc(N)c(C#N)c(-c3ccc(Br)cc3)c2C#N)[C@H](OC(C)=O)[C@@H](OC(C)=O)[C@@H]1OC(C)=O | 0.075 | 0.065 | 46 | 48
17 | CC(=O)O[C@H]1O[C@@H](Sc2nc(N)c(C#N)c(-c3ccccc3)c2C#N)[C@H](OC(C)=O)[C@@H](OC(C)=O)[C@H]1OC(C)=O | 0.06 | 0.065 | 38 | 43
18 | N#Cc1c(N)nc(S[C@@H]2O[C@H](O)[C@H](O)[C@H](O)[C@H]2O)c(C#N)c1-c1ccc2ccccc2c1 | 0.125 | 0.145 | 53 | 57
19 | COc1ccc(-c2c(C#N)c(N)nc(S[C@@H]3O[C@H](O)[C@H](O)[C@H](O)[C@H]3O)c2C#N)cc1 | 0.13 | 0.115 | 47 | 56
20 | N#Cc1c(N)nc(S[C@@H]2O[C@H](O)[C@@H](O)[C@H](O)[C@H]2O)c(C#N)c1-c1ccc(Br)cc1 | 0.12 | 0.105 | 50 | 60
